Laboratory results taken from ChEMBL document CHEMBL1128602, “Potent in vitro and in vivo inhibitors of platelet aggregation based upon the Arg-Gly-Asp sequence of fibrinogen. (Aminobenzamidino)succinyl (ABAS) series of orally active fibrinogen receptor antagonists” (J Med Chem, 1995).

Legend:
Canis familiaris [1] = assay: Duration of action to obtain >20% ex vivo collagen induced platelet aggregation was reported, after 10 mg/kg (post-ig) into dogs; duration of time >6, <24; assay type: functional, Canis lupus familiaris
Outline: (§1)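 Ester prodrugs dosed orally by capsule to conscious beagle dogs (n = 2). Citrated cephalic-vein blood (2 mL) drawn before and at set times after dosing for 24 h or until back to baseline. PRP made by spinning at 260g for 6 min. Aggregation induced with equine tendon collagen (final 33 μg/mL) at 37 °C and followed for 3 min. Duration is the time with >20% inhibition versus predose control.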

Canis familiaris [2] = assay: Duration of action to obtain >20% ex vivo collagen induced platelet aggregation was reported, after 10 mg/kg (post-ig) into dogs.; assay type: functional, Canis lupus familiaris; outline: as §1
Canis familiaris [3] = assay: Duration of action to obtain >20% ex vivo collagen induced platelet aggregation was reported, after 5 mg/kg (post-ig) into dogs.; assay type: functional, Canis lupus familiaris; outline: as §1
[4] = Area under curve was determined by HPLC at a dosage of 2.27 mg/kg administered intravenously by bolus method in dog; assay type: ADME, organism-based, Canis lupus familiaris; parameters: dose 2.27 mg/kg, route intravenous; details: in vivo, iv
Outline: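 Female dogs (7–12 kg, n = 3), fasted 18 h. Aqueous saline solution injected into a radial vein (0.5 mL/kg) over 2–3 min. Femoral vein blood (3.5 mL) taken at 0.25, 0.5, 1, 2, 3, 5, 8, 13 and 24 h, put on ice, centrifuged, plasma held at –20 °C. Acid level in plasma measured by HPLC; AUC by trapezoidal method extrapolated to infinity and back to zero.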

Canis familiaris [5] = assay: Duration of action to obtain >20% ex vivo collagen induced platelet aggregation was reported, after 20 mg/kg (post-ig) into dogs.; assay type: functional, Canis lupus familiaris; outline: as §1
Canis familiaris [6] = assay: Duration of action to obtain >20% ex vivo collagen induced platelet aggregation was reported, after 20 mg/kg (post-ig) into dogs; duration of time >6, <24; assay type: functional, Canis lupus familiaris; outline: as §1
Canis familiaris [7] = assay: Duration of action to obtain >20% ex vivo collagen induced platelet aggregation was reported, after […] 5 mg/kg orally (post-ig) into dogs.; assay type: functional, Canis lupus familiaris; details: route oral; outline: as §1
Canis familiaris [8] = assay: Duration of action to obtain >20% ex vivo collagen induced platelet aggregation was reported, after 20 mg/kg (post-ig) into dogs; duration of time >3, <6; assay type: functional, Canis lupus familiaris; outline: as §1
Canis familiaris [9] = assay: Duration of action to obtain >20% ex vivo collagen induced platelet aggregation was reported, after 20 mg/kg (post-ig) into dogs; Duration of time >6, < 24; assay type: functional, Canis lupus familiaris; outline: as §1
Canis familiaris [10] = assay: Area under curve of acid 2a was determined by HPLC at a dosage of 5.45 mg/kg administered intragastrically by capsule method in dog; assay type: ADME, organism-based, Canis lupus familiaris; parameters: dose 5.45 mg/kg, route intragastric; details: in vivo, po
Outline: (§2)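 Six female dogs, 7–12 kg, three per group, fasted 18 h. Prodrug ester given intragastrically as aqueous solution (2 mL/kg) by gavage or in gelatin capsule. Blood (3.5 mL) drawn via femoral vein catheter at 0.5, 1, 1.5, 2, 3, 5, 8, 13, 24 and 48 h, kept on ice, centrifuged, plasma stored at –20 °C. Acid measured in plasma by HPLC; AUC by trapezoidal method, extrapolated to infinity and back to zero.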

Canis familiaris [11] = assay: Area under curve of acid 2a was determined by HPLC at a dosage of 5.45 mg/kg administered intragastrically by gavage method in dog; assay type: ADME, organism-based, Canis lupus familiaris; parameters: dose 5.45 mg/kg, route intragastric; details: in vivo, po; outline: as §2
[12] = Area under curve of acid 2a was determined by HPLC at a dosage of 54.5 mg/kg administered intragastrically by gavage method in dog; assay type: ADME, organism-based; parameters: dose 54.5 mg/kg, route intragastric; details: in vivo, po; outline: as §2
Canis familiaris [13] = assay: Area under curve of acid 2a was determined by HPLC at a dosage of 54.5 mg/kg administered intragastrically by capsule method in dog; assay type: ADME, organism-based, Canis lupus familiaris; parameters: dose 54.5 mg/kg, route intragastric; details: in vivo, po; outline: as §2

`CCOC(=O)CC(NC(=O)CCCCc1ccc(C(=N)N)cc1)c1ccccc1` (stereo not drawn) gave a Duration time (Canis familiaris [1]) of over 6 h.
`CCOC(=O)CC(NC(=O)CCC(=O)Nc1ccc(C(=N)N)cc1)c1cccnc1` (stereo not drawn) gave a Duration time (Canis familiaris [2]) of over 24 h and a Duration time (Canis familiaris [3]) of over 6 h.
`C#C[C@H](CC(=O)O)NC(=O)CCC(=O)Nc1ccc(C(=N)N)cc1` gave an AUC [4] of 2490 ng·h/mL.
With `C=CC(CC(=O)OCC)NC(=O)CCC(=O)Nc1ccc(C(=N)N)cc1` (stereo not drawn) the Duration time (Canis familiaris [5]) was over 24 h.
Molecule `CCOC(=O)CC(C)NC(=O)CCC(=O)Nc1ccc(C(=N)N)cc1` (stereo not drawn) has a Duration time (Canis familiaris [5]) of over 30 h.
`CCOC(=O)CC(NC(=O)CCC(=O)Nc1ccc(C(=N)N)cc1)c1ccc(OCC)nc1` (stereo not drawn) showed a Duration time (Canis familiaris [3]) of under 6 h.
`CCOC(=O)CC(C)NC(=O)CCCCc1ccc(C(=N)N)cc1` (stereo not drawn) gave a Duration time (Canis familiaris [6]) of over 6 h.
`CCOC(=O)CC(NC(=O)CCC(=O)Nc1ccc(C(=N)N)cc1)c1cnc2ccccc2c1` (stereo not drawn) gave a Duration time (Canis familiaris [3]) of under 6 h.
Work on `CCOC(=O)CC(Cc1ccccc1)NC(=O)CCC(=O)Nc1ccc(C(=N)N)cc1` (stereo not drawn) yielded a Duration time (Canis familiaris [6]) of over 6 h.
In the case of `CCOC(=O)CC(NC(=O)CCC(=O)Nc1ccc(C(=N)N)cc1)c1ccc2c(c1)OCO2` (stereo not drawn), the Duration time (Canis familiaris [7]) is reported as over 24 h.
Molecule `CCOC(=O)CC(Cc1ccccc1)NC(=O)CCCCc1ccc(C(=N)N)cc1` (stereo not drawn) has a Duration time (Canis familiaris [8]) of over 3 h.
In the case of `CCOC(=O)CC(NC(=O)CCC(=O)Nc1ccc(C(=N)N)cc1)c1ccccc1` (stereo not drawn), the Duration time (Canis familiaris [9]) is reported as over 6 h.
In the case of `C#C[C@H](CC(=O)OCC)NC(=O)CCC(=O)Nc1ccc(C(=N)N)cc1` [XEMILOFIBAN], the Duration time (Canis familiaris [2]) is reported as over 24 h, the AUC (Canis familiaris [10]) is reported as 2660 ng·h/mL and the AUC (Canis familiaris [11]) is reported as 2730 ng·h/mL. For the same molecule, the AUC [12] was 31700 ng·h/mL and the AUC (Canis familiaris [13]) was 31200 ng·h/mL.
